The values that follow come from ChEMBL document CHEMBL1129933, “Tyrosine kinase inhibitors. 6. Structure-activity relationships among N- and 3-substituted 2,2'-diselenobis(1H-indoles) for inhibition of protein tyrosine kinases and comparative in vitro and in vivo studies against selected sulfur congeners” (J Med Chem, 1997).

Bounds are passed on as bounds.

In general, IC50 refers to the concentration needed to halve the response being measured. Broadly, the Ki is a measure of affinity in units of concentration, obtained from inhibition or displacement.

Assay [1] concerns the target Fibroblast growth factor receptor (Mus musculus, UniProt P21803+Q03142+P16092+Q61851). In words: Inhibition of fibroblast growth factor (bFGF)-mediated autophosphorylation of FGF-R in Swiss 3T3 mouse fibroblasts. Format: functional. Summed up: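 Swiss 3T3 fibroblasts were treated 2 h with a range of compound concentrations, then stimulated for 5 min with growth factor (bFGF). Receptor tyrosine phosphorylation was read by extraction and western blotting.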

Assay [2] is described as follows: Inhibition of DNA synthesis. Format: functional. Summed up: (§1)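 Log-phase cells were drug-treated for 2 h, then exposed for 2 h to 1 µM [methyl-3H]thymidine (DNA), [5-3H]uridine (RNA) or (S)-[4,5-3H]leucine (protein), each at 1 µCi/nmol. Cells were trypsinized into ice-cold 15% TCA, and precipitates were collected on glass-fibre filters, washed, and counted by scintillation.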

Assay [3] deals with A-431. In words: In vivo activity against human A431 epidermoid xenograft, tumor growth delay (T-C, days) at 0.5 mg/kg/day administered subcutaneously for 1-27 days. To be noted: route subcutaneous. (A xenograft is tissue or cells of one species grown in another, often human tumour cells in immunodeficient mice.)
The target in assay [4] is T1, Platelet-derived growth factor receptor beta (Mus musculus, UniProt P05622). In words: Inhibition of platelet-derived growth factor receptor (PDGFr) autophosphorylation. Format: functional. Summed up:
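Swiss 3T3 fibroblasts were treated 2 h with a range of compound concentrations, then stimulated 5 min with growth factor. Receptor tyrosine phosphorylation was assessed by cell extraction and western blotting.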

Assay [5] has as its system A-431. Nature of the assay: In vivo activity against human A431 epidermoid xenograft, net cell kill at 0.5 mg/kg/day administered subcutaneously for 9-15 days. The assay is classed as functional. To be noted: route subcutaneous. In a few lines: (§2)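 Nude mice (NCr nu/nu), 18-22 g, randomized, implanted sc in the right axilla with serially passaged A431 tumor fragments on day 0. Dosing was by ip bolus or continuous sc Alzet miniosmotic pump infusion, by average cage weight. Vehicle was distilled H2O or 10% DMA in 50 mM lactic acid buffer, pH 4.0, depending on compound. Net cell kill = net log reduction in tumor burden between first and last treatments.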

Assay [6] deals with C6. Nature of the assay: In vivo activity against C6 glioma xenograft, weight change after 1.8 mg/kg ip dose for 9 days. Format: functional. To be noted: route intraperitoneal. In a few lines: (§3)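 […] C6 glioma xenograft, serially passaged in NCr nu/nu nude mice, implanted sc as tumor fragments in the right axilla on day 0. Mice weighed 18-22 g and were randomized. Dosing was ip bolus on a d1-9 daily schedule in 10% DMA in 50 mM lactic acid buffer, pH 4.0, by average cage weight. Weight change is the maximum treatment-related weight loss in the growth delay assay.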

Assay [7] is described as follows: Inhibition of protein synthesis. Format: functional. Summed up:
as §1

The test system of assay [8] is A-431. Nature of the assay: In vivo activity against human A431 epidermoid xenograft, tumor growth delay (T-C) at 0.5 mg/kg/day administered subcutaneously for 9-15 days. To be noted: route subcutaneous.
Assay [9] deals with T2, Epidermal growth factor receptor (Homo sapiens, UniProt P00533). In words: Inhibition of epidermal growth factor receptor (EGFr).
T2 sequence (P00533 whole entry): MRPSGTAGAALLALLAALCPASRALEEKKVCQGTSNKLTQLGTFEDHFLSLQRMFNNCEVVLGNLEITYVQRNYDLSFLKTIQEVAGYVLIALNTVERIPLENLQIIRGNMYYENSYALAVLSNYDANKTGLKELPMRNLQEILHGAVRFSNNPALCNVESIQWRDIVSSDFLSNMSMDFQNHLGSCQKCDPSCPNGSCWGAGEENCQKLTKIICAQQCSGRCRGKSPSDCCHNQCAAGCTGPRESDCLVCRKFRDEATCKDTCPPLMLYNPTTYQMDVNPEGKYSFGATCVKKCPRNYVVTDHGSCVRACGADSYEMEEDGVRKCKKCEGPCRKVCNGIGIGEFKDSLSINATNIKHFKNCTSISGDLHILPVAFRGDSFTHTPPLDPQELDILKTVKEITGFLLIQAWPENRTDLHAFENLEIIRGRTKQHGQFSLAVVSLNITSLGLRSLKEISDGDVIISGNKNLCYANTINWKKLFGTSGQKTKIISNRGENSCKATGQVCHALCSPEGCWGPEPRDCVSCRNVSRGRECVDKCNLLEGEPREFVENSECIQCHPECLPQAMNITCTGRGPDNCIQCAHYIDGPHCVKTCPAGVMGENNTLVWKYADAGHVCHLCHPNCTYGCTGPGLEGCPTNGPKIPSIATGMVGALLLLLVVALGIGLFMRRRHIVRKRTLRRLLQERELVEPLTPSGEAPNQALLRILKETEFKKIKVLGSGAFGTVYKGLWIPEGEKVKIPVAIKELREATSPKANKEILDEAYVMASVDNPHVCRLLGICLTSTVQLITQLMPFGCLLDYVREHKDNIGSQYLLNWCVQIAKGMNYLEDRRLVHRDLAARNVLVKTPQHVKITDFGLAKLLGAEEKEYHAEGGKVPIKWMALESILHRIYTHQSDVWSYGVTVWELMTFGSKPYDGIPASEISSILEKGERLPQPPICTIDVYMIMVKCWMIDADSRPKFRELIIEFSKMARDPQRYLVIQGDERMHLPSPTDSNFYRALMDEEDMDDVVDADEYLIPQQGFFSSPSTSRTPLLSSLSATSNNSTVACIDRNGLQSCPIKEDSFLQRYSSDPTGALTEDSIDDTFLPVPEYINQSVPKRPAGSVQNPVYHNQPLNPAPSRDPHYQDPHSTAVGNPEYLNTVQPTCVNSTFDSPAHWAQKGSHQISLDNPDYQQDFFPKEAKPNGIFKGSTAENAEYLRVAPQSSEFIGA
Assay [10] in a line: Inhibition of mouse Swiss 3T3 fibroblasts proliferation. Format: functional, cell-based. In a few lines: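 Swiss 3T3 mouse fibroblast growth assay. IC50 is the concentration reducing cell growth rate by 50%, as the mean of duplicates from at least two separate experiments.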
Assay [11] relates to A-431. Nature of the assay: In vivo activity against human A431 epidermoid xenograft, net cell kill at 0.5 mg/kg/day administered subcutaneously for 1-27 days. The settings on record: route subcutaneous. Format: functional. Summed up:
as §2

Assay [12] deals with C6. Nature of the assay: In vivo activity against C6 glioma xenograft, net cell kill at 1.8 mg/kg administered intraperitoneally for 9 days. To be noted: route intraperitoneal. Format: functional. Summed up: as §3
Assay [13] has as its target T1, Platelet-derived growth factor receptor beta. In words: Inhibition of Platelet-derived growth factor receptor beta (PDGFr). In a few lines: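 Full-length mouse PDGF-β receptor was overexpressed in baculovirus-infected insect cells and assayed as cell lysates. Read-out was 32P-phosphate transfer from ATP into TCA-precipitable poly(Glu,Tyr) 4:1. IC50 values are means of duplicates from at least two separate experiments.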

Assay [14] has as its system C6. In words: In vivo activity against C6 glioma xenograft, tumor growth delay (T-C, days) at 1.8 mg/kg ip dose for 9 days. The settings on record: route intraperitoneal.
A short description of assay [15]: Inhibition of Src tyrosine kinase. Summed up: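 v-src protein came from baculovirus-infected insect cells. Kinase activity was measured as 32P incorporation from ATP into TCA-precipitable random Glu/Tyr (4:1) copolymer. IC50 values are means of duplicates from at least two separate experiments.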
Assay [16] has as its system A-431. In words: In vivo activity against human A431 epidermoid xenograft, weight change after 0.5 mg/kg/day sc dose for 9-15 days. Format: functional. The settings on record: route subcutaneous. Summed up: (§4)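 Nude mice (NCr nu/nu, 18-22 g) bearing sc A431 fragments in the right axilla (day 0) received continuous sc infusion from an Alzet miniosmotic pump implanted under ketamine-xylazine. Pumps were removed or replaced under lidocaine-epinephrine for longer therapy, in 7-day and 27-day studies. Daily dose was the maximum deliverable without significant precipitation. Weight change was taken as the maximum treatment-related loss.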

In assay [17] the target is Epidermal growth factor receptor (Mus musculus) (UniProt Q01279). In words: Inhibition of epidermal growth factor receptor (EGFr) autophosphorylation.
Chain of Epidermal growth factor receptor (Mus musculus) (Q01279 whole entry, looked up): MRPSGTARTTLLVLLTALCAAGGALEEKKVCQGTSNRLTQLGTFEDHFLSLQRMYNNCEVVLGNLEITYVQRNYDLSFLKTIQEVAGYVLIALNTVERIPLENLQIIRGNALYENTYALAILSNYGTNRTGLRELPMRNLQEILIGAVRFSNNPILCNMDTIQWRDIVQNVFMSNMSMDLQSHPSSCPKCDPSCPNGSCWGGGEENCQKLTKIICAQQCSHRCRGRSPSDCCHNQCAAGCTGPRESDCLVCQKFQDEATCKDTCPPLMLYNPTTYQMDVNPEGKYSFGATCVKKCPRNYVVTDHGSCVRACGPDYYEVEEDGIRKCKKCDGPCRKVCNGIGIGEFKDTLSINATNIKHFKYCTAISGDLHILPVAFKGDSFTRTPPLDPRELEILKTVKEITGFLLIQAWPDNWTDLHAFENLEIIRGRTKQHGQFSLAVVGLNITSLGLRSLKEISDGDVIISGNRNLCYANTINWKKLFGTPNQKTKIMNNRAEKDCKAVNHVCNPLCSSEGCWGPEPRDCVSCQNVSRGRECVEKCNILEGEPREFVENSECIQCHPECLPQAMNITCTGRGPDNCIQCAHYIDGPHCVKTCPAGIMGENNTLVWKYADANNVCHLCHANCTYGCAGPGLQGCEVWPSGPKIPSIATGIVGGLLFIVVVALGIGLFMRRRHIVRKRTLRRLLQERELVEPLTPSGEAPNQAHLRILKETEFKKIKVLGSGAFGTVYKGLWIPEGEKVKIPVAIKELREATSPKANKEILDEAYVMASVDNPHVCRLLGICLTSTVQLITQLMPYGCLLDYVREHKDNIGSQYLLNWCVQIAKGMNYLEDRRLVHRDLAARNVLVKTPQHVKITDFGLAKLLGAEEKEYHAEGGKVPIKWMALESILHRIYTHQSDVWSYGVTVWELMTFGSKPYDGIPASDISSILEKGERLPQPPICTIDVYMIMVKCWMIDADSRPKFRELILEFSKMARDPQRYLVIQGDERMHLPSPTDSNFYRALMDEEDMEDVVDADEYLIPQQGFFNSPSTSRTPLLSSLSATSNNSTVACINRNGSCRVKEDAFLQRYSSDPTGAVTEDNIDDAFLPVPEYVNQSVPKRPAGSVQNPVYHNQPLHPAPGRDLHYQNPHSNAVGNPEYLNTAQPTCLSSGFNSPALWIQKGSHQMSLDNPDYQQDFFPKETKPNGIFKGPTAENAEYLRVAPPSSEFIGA
The nature of assay [18]: Inhibition of RNA synthesis. Format: functional. In a few lines: as §1
For assay [19], the system named is A-431. In words: In vivo activity against human A431 epidermoid xenograft, weight change after 0.5 mg/kg/day sc dose for 1-27 days. The assay is classed as functional, organism-based. Summed up:
as §4

The target in assay [20] is T2, Epidermal growth factor receptor. Nature of the assay: Inhibition of epidermal growth factor receptor (EGFr) using peptide substrate. In a few lines: (§5)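 EGFr came from membrane vesicles shed by human A431 carcinoma cells. Activity was measured as 32P-phosphate transfer from ATP into a TCA-precipitable glutamate/tyrosine (4:1) random copolymer. ATP or peptide polymer substrate was varied. Ki was obtained by nonlinear regression with Cleland's equations, comparing slope and intercept determinations to assign the inhibition type.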

Assay [21] has the same target. Nature of the assay: Inhibition of epidermal growth factor receptor (EGFr) using ATP substrate. Summed up: as §5
Assay [22] is described as follows: Inhibition of Src tyrosine kinase using ATP substrate. Summed up: (§6)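 v-src kinase inhibition kinetics were run with either ATP or the Glu/Tyr peptide polymer substrate varied. Ki (µM) was obtained by nonlinear regression using Cleland's equations. Inhibition type was assigned by comparing Ki values from slope and intercept determinations.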
Assay [23] is described as follows: Inhibition of Src tyrosine kinase using peptide substrate. In a few lines:
as §6

T1 sequence (P05622 whole entry): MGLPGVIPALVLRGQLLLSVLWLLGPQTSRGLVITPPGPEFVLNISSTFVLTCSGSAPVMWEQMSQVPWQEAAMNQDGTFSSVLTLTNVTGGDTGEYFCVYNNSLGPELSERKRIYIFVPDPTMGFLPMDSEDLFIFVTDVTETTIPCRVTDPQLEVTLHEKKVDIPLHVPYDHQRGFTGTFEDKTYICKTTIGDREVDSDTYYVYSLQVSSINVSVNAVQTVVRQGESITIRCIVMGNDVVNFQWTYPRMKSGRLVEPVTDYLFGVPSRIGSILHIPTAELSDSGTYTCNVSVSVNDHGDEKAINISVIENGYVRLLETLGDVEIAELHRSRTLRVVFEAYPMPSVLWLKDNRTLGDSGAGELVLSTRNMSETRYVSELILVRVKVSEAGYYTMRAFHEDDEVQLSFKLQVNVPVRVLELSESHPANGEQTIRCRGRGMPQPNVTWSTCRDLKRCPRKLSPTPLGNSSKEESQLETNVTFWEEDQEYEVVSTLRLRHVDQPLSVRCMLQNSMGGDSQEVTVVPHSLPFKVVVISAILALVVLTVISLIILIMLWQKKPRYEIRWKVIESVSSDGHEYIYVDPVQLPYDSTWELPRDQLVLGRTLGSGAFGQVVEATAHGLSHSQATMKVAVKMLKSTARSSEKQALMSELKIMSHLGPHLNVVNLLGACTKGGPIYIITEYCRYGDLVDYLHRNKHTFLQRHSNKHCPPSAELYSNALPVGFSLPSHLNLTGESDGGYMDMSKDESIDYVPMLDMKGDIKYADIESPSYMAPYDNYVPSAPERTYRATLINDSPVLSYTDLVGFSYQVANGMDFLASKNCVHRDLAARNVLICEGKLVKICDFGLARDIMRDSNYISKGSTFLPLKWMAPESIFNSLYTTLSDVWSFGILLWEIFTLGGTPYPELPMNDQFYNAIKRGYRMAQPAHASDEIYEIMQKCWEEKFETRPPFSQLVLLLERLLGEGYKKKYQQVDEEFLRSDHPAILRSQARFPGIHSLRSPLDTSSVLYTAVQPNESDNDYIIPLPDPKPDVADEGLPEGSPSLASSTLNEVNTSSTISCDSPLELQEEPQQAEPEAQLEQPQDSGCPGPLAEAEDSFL

For `N[C@H](Cc1c([Se][Se]c2[nH]c3ccccc3c2C[C@H](N)C(=O)NCc2ccccc2)[nH]c2ccccc12)C(=O)NCc1ccccc1` (stereo in doubt; 33) [listing 1 of 2 here], the IC50 is 0.2 µM in assay [1]; 0.18 µM in assay [2]; 0.57 µM in assay [4]; 0.17 µM in assay [7]; 0.9 µM in assay [9]; 0.54 µM in assay [10] (Mus musculus). The IC50 stood at 14.1 µM in assay [13], 2 µM in assay [15], 4.2 µM in assay [17] and 0.35 µM in assay [18]. Also, the T-C was found to be 10.8 days in the assay on A-431 [3], 2.2 days in the assay on A-431 [8] and 2 days with C6 [14]. Further, the Net cell kill in the assay on A-431 [5] is on record as -0.2 log10; in the assay with A-431 [11] it was -0.4 log10; with C6 [12] it was -0.2 log10. The Weight change is recorded as -0.9 g in the assay on C6 [6] and -0.2 g with A-431 [16].

For `N[C@H](Cc1c([Se][Se]c2[nH]c3ccccc3c2C[C@H](N)C(=O)NCc2ccccc2)[nH]c2ccccc12)C(=O)NCc1ccccc1` (stereo in doubt; 33) [listing 2 of 2 here], the Weight change result in the assay on A-431 [19] was “Weight gain”.

On to `CCN(CC)CCNC(=O)c1c([Se][Se]c2c(C(=O)NCCN(CC)CC)c3ccccc3n2C)n(C)c2ccccc12`, for which the figures for the IC50 in assay [10] (Mus musculus), in assay [13] and in assay [15] were 19.5 µM, 3.4 µM and 1.8 µM, respectively.

As to `N[C@H](Cc1c([Se][Se]c2[nH]c3ccccc3c2C[C@H](N)C(=O)NCc2ccccc2)[nH]c2ccccc12)C(=O)NCc1ccccc1` (stereo in doubt; 34), the Ki in [20] stood at 5.6 µM; in assay [21], 2.7 µM. Moreover, the IC50 in assay [9] worked out at 1.3 µM; in assay [10], 0.6 µM; in assay [13], 25.5 µM; in assay [15] it was 3.8 µM.

On to `CNC(=O)c1c(SSc2c(C(=O)NC)c3ccccc3n2C)n(C)c2ccccc12`, for which the Ki in assay [20] stood at 3.9 µM; in [22] it was 8 µM; in [23] it was 1.4 µM; in assay [21] it was 2.3 µM. Besides, the IC50 in assay [9] turned out to be 6.9 µM; in [13], 28.1 µM; in [15], 6.7 µM.

As to `CCN(CC)CCNC(=O)c1c([Se][Se]c2[nH]c3ccccc3c2C(=O)NCCN(CC)CC)[nH]c2ccccc12`, the IC50 is 8 µM in assay [10] (Mus musculus), 12.8 µM in assay [13] and 3.6 µM in [15].

As to `Cn1c([Se][Se]c2c(C(=O)OC(C)(C)C)c3ccccc3n2C)c(C(=O)OC(C)(C)C)c2ccccc21`, the IC50 is more than 100 µM in assay [9], more than 31 µM in [13] and 1.5 µM in [15].

As to `O=C(NCc1ccccc1)[C@H](Cc1c([Se]c2[nH]c3ccccc3c2C[C@@H](NC(=O)C(F)(F)F)C(=O)NCc2ccccc2)[nH]c2ccccc12)NC(=O)C(F)(F)F`, the IC50 in assay [9], in assay [13] and in assay [15] was more than 50 µM throughout.

With `CNC(=O)c1c([Se][Se]c2[nH]c3ccccc3c2C(=O)NC)[nH]c2ccccc12`, the IC50 in [10] (Mus musculus) came out at 1 µM; in assay [13] it was 8 µM; in assay [15] it was 2.8 µM.

Regarding `O=C(NCc1ccccc1)[C@H](Cc1c([Se][Se]c2[nH]c3ccccc3c2C[C@@H](NC(=O)C(F)(F)F)C(=O)NCc2ccccc2)[nH]c2ccccc12)NC(=O)C(F)(F)F`, the IC50 in assay [9] was 7 µM; in [13], more than 50 µM; in [15] it was 6.2 µM.

On to `CNC(=O)c1c([Se][Se]c2c(C(=O)NC)c3ccccc3n2C)n(C)c2ccccc12`, for which the Ki in assay [20] was 3.9 µM; in assay [22], 0.8 µM; in assay [23], 0.6 µM; in assay [21], 3.1 µM. In addition, the IC50 in [9] came out at 6.1 µM; in [10] (Mus musculus) it was 5.5 µM; in assay [13], 4.7 µM; in assay [15], 0.4 µM.

In the case of `Cn1c([Se][Se]c2c(C(=O)O)c3ccccc3n2C)c(C(=O)O)c2ccccc21`, the IC50 was found to be 8 µM in assay [10] (Mus musculus), 17.4 µM in assay [13] and 2.4 µM in assay [15].

As for `CCN(CC)CCn1c([Se][Se]c2c(C(=O)NC)c3ccccc3n2CCN(CC)CC)c(C(=O)NC)c2ccccc21`, the IC50 in assay [13] amounted to 50 µM; in [15], 1.7 µM.
